Source: ChEMBL document CHEMBL3259819, “Antimicrobial peptides from skin secretions of Hypsiboas pulchellus (Anura: Hylidae)” (J Nat Prod, 2014)
≈ marks a conversion by molar mass, not a printed value. Where a SMILES comes first, the peptide text is derived from it.

Legend:
Staphylococcus aureus [1] = assay: Antimicrobial activity against Staphylococcus aureus; type: functional
Pseudomonas aeruginosa = assay: Antimicrobial activity against Pseudomonas aeruginosa; type: functional
Escherichia coli [2] = assay: Antimicrobial activity against Escherichia coli; type: functional
Bacillus subtilis = assay: Antimicrobial activity against Bacillus subtilis; type: functional
Enterococcus faecalis = assay: Antimicrobial activity against Enterococcus faecalis; type: functional
[3] = Toxicity in erythrocytes (unknown origin) assessed as hemolytic activity; type: cell-based, Erythrocyte; details: read-out: HD50 (the source's name)
Summary of the method: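 Human erythrocytes from heparinised blood, spun 3000 rpm for 10 min after three saline washes, used at 0.4% (v/v) in isotonic saline. Equal volumes incubated with increasing concentrations (0.4 to 4.4 mg/mL for extracts) for 60 min at 37 °C. Cells spun at 3000 rpm for 5 min and supernatant A405 read. Lysis by 1% Triton X-100 served as 100%.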

Escherichia coli [4] = assay: Antimicrobial activity against Escherichia coli ATCC 25922 after 18 to 24 hrs by microtitre dilution method; type: functional
Summary of the method: (§1)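 Modified microtiter broth dilution (Hancock method for AMPs). Strains were activated 24 h at 37 °C in Mueller-Hinton broth, and the inoculum was set to 5 × 10^7 cfu/mL. Tests ran in diluted MHB for 18 to 24 h at 37 °C. Peptides were solubilised in water with 10% acetic acid; the top assay concentration was 1280 μg/mL. MIC is the lowest concentration inhibiting growth.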

Staphylococcus aureus [5] = assay: Antimicrobial activity against Staphylococcus aureus ATCC 25929 after 18 to 24 hrs by microtitre dilution method; type: functional; summary of the method: as §1
[6] = Hemolytic activity in human erythrocytes assessed as lowest concentration required to hemolysis after 60 mins; type: ADME, cell-based; details: erythrocyte, 1 h
Summary of the method: (§2)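 Human erythrocytes came from heparinized blood, were washed three times in saline and pelleted, then suspended at 0.4% (v/v) in isotonic saline. 1 mL cells was mixed with 1 mL peptide dilution and held 60 min at 37 °C. After centrifugation, supernatant absorbance was read at 405 nm, with lysis by 1% Triton X-100 set as 100%.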

[7] = Therapeutic index, ratio of hemolytic activity in human erythrocytes assessed as lowest concentration required for hemolysis to MIC for Escherichia coli; type: cell-based; details: read-out: TI
Summary of the method: (§3)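 TI is the lowest hemolytic concentration divided by the MIC, calculated per peptide and strain. LHC is the lowest peptide concentration giving 100% hemolysis of human erythrocytes (60 min, 37 °C). Where 100% hemolysis was not reached at 320 μM, 640 μM was used. MICs came from microtiter broth dilution against E. coli ATCC 25922 or S. aureus ATCC 25929.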

[8] = Therapeutic index, ratio of hemolytic activity in human erythrocytes assessed as lowest concentration required for hemolysis to MIC for Staphylococcus aureus; type: cell-based; details: read-out: TI; summary of the method: as §3
[9] = Hemolytic activity in human erythrocytes at 320 uM after 60 mins; type: ADME, cell-based, Erythrocyte; details: read-out: Activity; summary of the method: as §2
[10] = Hemolytic activity in human erythrocytes at 20 uM after 60 mins; type: ADME, cell-based, Erythrocyte; details: read-out: Activity; summary of the method: as §2

Structure (SMILES) | MIC (Staphylococcus aureus [1]) [µM] | MIC (Pseudomonas aeruginosa) [µM] | MIC (Escherichia coli [2]) [µM] | MIC (Bacillus subtilis) [µM] | MIC (Enterococcus faecalis) [µM] | HC50 [3] [µM] | MIC (Escherichia coli [4]) [µM] | MIC (Staphylococcus aureus [5]) [µM] | MHC [6] [µM] | selectivity ratio [7] | selectivity ratio [8] | hemolysis at 1 h, 320 µM [9] [%] | hemolysis at 1 h, 20 µM [10] [%]
CC(C)C[C@H](NC(=O)[C@H](C)NC(=O)[C@@H](NC(=O)[C@H](CCCCN)NC(=O)CNC(=O)[C@@H](NC(=O)[C@@H](NC(=O)[C@H](CCCCN)NC(=O)CNC(=O)[C@H](CC(C)C)NC(=O)[C@H](CO)NC(=O)[C@H](CCCCN)NC(=O)[C@H](CC(C)C)NC(=O)[C@H](CCCCN)NC(=O)[C@H](CC(=O)O)NC(=O)[C@H](CC(C)C)NC(=O)[C@H](Cc1c[nH]c2ccccc12)NC(=O)[C@H](C)N)C(C)C)C(C)C)C(C)C)C(=O)NCC(=O)N[C@H](C(=O)N[C@@H](C)C(=O)N[C@@H](CCC(N)=O)C(=O)N[C@@H](CC(N)=O)C(=O)N[C@@H](Cc1ccc(O)cc1)C(=O)N[C@@H](CC(C)C)C(=O)N[C@@H](CC(N)=O)C(=O)N1CCC[C@H]1C(=O)N[C@@H](CCC(N)=O)C(=O)N[C@@H](CCC(N)=O)C(=O)O)C(C)C (H-AWLDKLKSLGKVVGKVALGVAQNYLNPQQ-OH) | 20 (≈ 62.8 µg/mL) | 10 (≈ 31.4 µg/mL) | 5 (≈ 15.7 µg/mL) |  |  |  |  |  |  |  |  |  | 
CC[C@H](C)[C@H](NC(=O)CN)C(=O)N[C@@H](CC(C)C)C(=O)N[C@@H](CC(=O)O)C(=O)N[C@@H](C)C(=O)N[C@H](C(=O)N[C@@H](CCCCN)C(=O)N[C@@H](C)C(=O)N[C@H](C(=O)N[C@@H](C)C(=O)N[C@@H](CCCCN)C(=O)N[C@@H](C)C(=O)N[C@@H](C)C(=O)NCC(=O)O)[C@@H](C)CC)[C@@H](C)CC (H-GILDAIKAIAKAAG-OH) | 8 (≈ 10.5 µg/mL) | 64 (≈ 83.9 µg/mL) | 32 (≈ 42 µg/mL) |  |  |  |  |  |  |  |  |  | 
CC[C@H](C)[C@H](N)C(=O)N[C@@H](Cc1ccccc1)C(=O)NCC(=O)N[C@@H](C)C(=O)N[C@H](C(=O)N[C@@H](CC(C)C)C(=O)N1CCC[C@H]1C(=O)N[C@@H](CC(C)C)C(=O)N[C@@H](C)C(=O)N[C@@H](CC(C)C)C(=O)NCC(=O)N[C@@H](C)C(=O)N[C@@H](CC(C)C)C(=O)N[C@@H](CCCCN)C(=O)N[C@@H](CC(N)=O)C(=O)N[C@@H](CC(C)C)C(=O)N[C@H](C(=O)N[C@@H](CCCCN)C(=O)O)[C@@H](C)CC)[C@@H](C)CC (H-IFGAILPLALGALKNLIK-OH) | 8 (≈ 14.9 µg/mL) | 64 (≈ 119 µg/mL) | 32 (≈ 59.7 µg/mL) | 8 (≈ 14.9 µg/mL) | 16 (≈ 29.8 µg/mL) | 18 |  |  |  |  |  |  | 
CC(C)C[C@H](NC(=O)[C@H](CO)NC(=O)[C@@H]1CCCN1C(=O)[C@H](CO)NC(=O)[C@H](CC(C)C)NC(=O)[C@@H](N)CCCCN)C(=O)NCC(=O)N1CCC[C@H]1C(=O)N[C@H](C(=O)N[C@@H](CO)C(=O)N[C@@H](CCCCN)C(=O)NCC(=O)N[C@@H](CCCCN)C(=O)N[C@@H](CC(C)C)C(=O)N[C@@H](CC(C)C)C(=O)N[C@@H](C)C(=O)NCC(=O)N[C@@H](CCC(N)=O)C(=O)N[C@@H](CCCNC(=N)N)C(N)=O)C(C)C (H-KLSPSLGPVSKGKLLAGQR-NH2) |  |  |  |  |  |  | 33 (≈ 63.9 µg/mL) | 66 (≈ 128 µg/mL) | 320 | 9.7 | 4.9 | 100 | 
CC(C)C[C@H](NC(=O)CNC(=O)[C@H](C)NC(=O)[C@H](CC(C)C)NC(=O)[C@H](CC(C)C)NC(=O)[C@@H](NC(=O)[C@H](CCCCN)NC(=O)[C@H](CC(C)C)NC(=O)[C@H](CC(C)C)NC(=O)[C@H](C)NC(=O)[C@@H]1CCCN1C(=O)[C@H](CC(C)C)NC(=O)[C@H](C)NC(=O)[C@@H](NC(=O)CNC(=O)[C@H](CC(C)C)NC(=O)[C@@H](N)CCCNC(=N)N)[C@@H](C)O)[C@@H](C)O)C(=O)N[C@@H](CC(N)=O)C(=O)NCC(N)=O (H-RLGTALPALLKTLLAGLNG-NH2) |  |  |  |  |  |  | 17 (≈ 32.2 µg/mL) | 17 (≈ 32.2 µg/mL) | 25 | 1.5 | 1.5 |  | > 90
CC(C)C[C@H](NC(=O)[C@H](CC(C)C)NC(=O)[C@@H](NC(=O)[C@@H]1CCCN1C(=O)[C@H](CCCCN)NC(=O)[C@@H](N)[C@@H](C)O)[C@@H](C)O)C(=O)NCC(=O)N[C@@H](CC(C)C)C(=O)N1CCC[C@H]1C(=O)N[C@@H](CC(C)C)C(=O)NCC(=O)N[C@@H](C)C(=O)NCC(=O)N1CCC[C@H]1C(=O)N[C@@H](C)C(=O)N[C@@H](C)C(=O)NCC(=O)N1CCC[C@H]1C(=O)NCC(=O)N[C@@H](CCCCN)C(=O)N[C@@H](CCCNC(=N)N)C(N)=O (H-TKPTLLGLPLGAGPAAGPGKR-NH2) |  |  |  |  |  |  | 16 (≈ 31.5 µg/mL) | 8 (≈ 15.8 µg/mL) | 640 | 40 | 80 | ≤ 12 | 
